This is an account of results in ChEMBL document CHEMBL1781932 (J Med Chem, 2011).

Values after ≈ are worked out from the molar mass of the structure shown. A value given as a limit tells only on which side of the number the result lay.

Data set [1] deals with Staphylococcus aureus. The data set can be described thus: Antimicrobial activity against methicillin-, tetracycline-resistant Staphylococcus aureus isolate 161 harboring tetM gene by CLSI dilution method. Format: functional.
In a further data set the test system is Pseudomonas aeruginosa. As to the kind of experiment: Antimicrobial activity against tetracycline-susceptible Pseudomonas aeruginosa isolate 111 by CLSI dilution method. It counts as functional. The procedure, abridged: (§1)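 Broth microdilution per CLSI in fresh cation-adjusted Mueller Hinton broth, kept at 4 °C before testing, with defibrinated horse blood added as appropriate. Strains were from ATCC. MIC in µg/mL. Runs were accepted when comparator antibiotics against ATCC quality-control strains fell within recommended ranges.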

Data set [2] can be described thus: Cmax in Sprague-Dawley rat at 1 mg/kg, iv administered as single dose measured after 24 to 48 hrs. It counts as ADME, organism-based. Also on record: dose 1 mg/kg, route intravenous. The note with it: in vivo. The procedure, abridged: (§2)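 Sprague-Dawley rats (n = 3) were fasted overnight (minimum 12 h) and given a single dose, iv 1 mg/kg or oral 10 mg/kg, in sterile water. Samples were taken over 24–48 h. PK parameters came from noncompartmental analysis.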

In a further data set the test system is Rattus norvegicus. The data set can be described thus: Oral bioavailability in Sprague-Dawley rat at 10 mg/kg administered as single dose. Format: ADME, organism-based. The note with it: in vivo. The procedure, abridged:
as §2

The test system of data set [3] is Staphylococcus aureus. The data set can be described thus: Antimicrobial activity against tetracycline-resistant Staphylococcus aureus isolate 158 harboring tetK gene by CLSI dilution method. Format: functional.
The test system of data set [4] is Staphylococcus aureus. As to the kind of experiment: Antimicrobial activity against tetracycline-susceptible Staphylococcus aureus Smith isolate 100 infected in iv dosed mouse systemic infection model assessed as survival of mouse administered 60 mins post infection measured up to 48 hrs. Format: functional. The note with it: Smith isolate 100, iv, read-out: PD50. The procedure, abridged: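 Mouse septicemia model with S. aureus ATCC 13709 mixed with 5% mucin, given intraperitoneally at 2.1×10^6 cfu/mouse. Compound was dosed intravenously 60 min after infection at 0.3–30 mg/kg in sterile water, 6 mice/dose group, with untreated infection controls. Survival was followed over 48 h. PD50 was derived by Probit analysis with 95% CI.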

The subject of the next data set is Acinetobacter baumannii. The data set can be described thus: Antimicrobial activity against tetracycline-susceptible Acinetobacter baumannii isolate 110 by CLSI dilution method. Format: functional. The procedure, abridged:
as §1

Data set [5] has as its system Staphylococcus aureus. As to the kind of experiment: Antimicrobial activity against tetracycline-susceptible Staphylococcus aureus isolate 101 by CLSI dilution method. It counts as functional.
Data set [6] deals with Staphylococcus aureus. As to the kind of experiment: Antimicrobial activity against tetracycline-susceptible Staphylococcus aureus Smith isolate 100 by CLSI dilution method. It counts as functional.
Data set [7] concerns Escherichia coli. As to the kind of experiment: Antimicrobial activity against tetracycline-resistant Escherichia coli isolate 155 harboring tetA gene by CLSI dilution method. Format: functional.
Data set [8] deals with Enterococcus faecalis. As to the kind of experiment: Antimicrobial activity against tetracycline-resistant Enterococcus faecalis isolate 159 harboring […] gene by CLSI dilution method. Format: functional.
Data set [9] deals with Streptococcus pneumoniae. The data set can be described thus: Antimicrobial activity against tetracycline-resistant Streptococcus pneumoniae isolate 160 harboring tetM gene by CLSI dilution method. It counts as functional.
In data set [10] the test system is Klebsiella pneumoniae. As to the kind of experiment: Antimicrobial activity against tetracycline-susceptible Klebsiella pneumoniae isolate 109 by CLSI dilution method. Format: functional. The procedure, abridged: as §1
A short description of data set [11]: Apparent volume of distribution in Sprague-Dawley rat at 1 mg/kg, iv administered as single dose measured after 24 to 48 hrs. The note with it: in vivo.
Data set [12] can be described thus: Clearance in Sprague-Dawley rat at 1 mg/kg, iv administered as single dose measured after 24 to 48 hrs. Format: ADME, organism-based. Also on record: dose 1 mg/kg, route intravenous. The note with it: in vivo. The procedure, abridged:
as §2

Data set [13] relates to Enterococcus faecalis. As to the kind of experiment: Antimicrobial activity against tetracycline-susceptible Enterococcus faecalis isolate 103 by CLSI dilution method. Format: functional. The procedure, abridged:
as §1

The subject of data set [14] is Klebsiella pneumoniae. As to the kind of experiment: Antimicrobial activity against tetracycline-resistant Klebsiella pneumoniae isolate 153 harboring tetA gene by CLSI dilution method. Format: functional.
A short description of data set [15]: AUC (0 to infinity) in Sprague-Dawley rat at 1 mg/kg, iv administered as single dose measured after 24 to 48 hrs. It counts as ADME, organism-based. Also on record: time infinity, dose 1 mg/kg, route intravenous. The note with it: plasma. The procedure, abridged:
as §2

Data set [16] deals with Streptococcus pneumoniae. The data set can be described thus: Antimicrobial activity against tetracycline-susceptible Streptococcus pneumoniae isolate 106 by CLSI dilution method. It counts as functional. The procedure, abridged:
as §1

A short description of data set [17]: Elimination half life in Sprague-Dawley rat at 1 mg/kg, iv administered as single dose. Set-up: dose 1 mg/kg, route intravenous. The note with it: in vivo, read-out: beta t1/2 (converted). Format: ADME, organism-based. The procedure, abridged: as §2
The test system of data set [18] is Escherichia coli. The data set can be described thus: Antimicrobial activity against tetracycline-susceptible Escherichia coli isolate 107 by CLSI dilution method. Format: functional. The procedure, abridged: as §1
In a further data set the test system is Enterobacter cloacae. As to the kind of experiment: Antimicrobial activity against tetracycline-susceptible Enterobacter cloacae isolate 108 by CLSI dilution method. It counts as functional. The procedure, abridged: as §1

What is called MIC is the smallest concentration in the dilution series that meets the test's criterion for growth inhibition. As usually defined, the Cmax is the peak of the concentration-time curve. The clearance is the volume of plasma or blood freed of the substance per unit of time. A lower clearance goes with inefficient removal. The term AUC(0-inf) denotes the area under the concentration-time curve extrapolated to infinity. Read a low AUC(0-inf) as less exposure. Take `CN(C)[C@@H]1C(O)=C(C(N)=O)C(=O)[C@@]2(O)C(O)=C3C(=O)c4c(c(F)c5ccc(CNC(C)(C)C)cc5c4O)C[C@H]3C[C@@H]12`: the minimum inhibitory concentration (MIC) against Staphylococcus aureus [1] came out at 1 µg/mL (≈ 1.76 µM); in the data set with Pseudomonas aeruginosa, 16 µg/mL (≈ 28.2 µM); with Staphylococcus aureus [3] it was 0.0156 µg/mL (≈ 0.0275 µM); with Acinetobacter baumannii, 0.25 µg/mL (≈ 0.44 µM); against Staphylococcus aureus [5], 0.5 µg/mL (≈ 0.881 µM); against Staphylococcus aureus [6], 0.5 µg/mL (≈ 0.881 µM). In addition, the minimal inhibitory concentration (MIC) turned out to be 4 µg/mL (≈ 7.05 µM) in the data set on Escherichia coli [7]; 1 µg/mL (≈ 1.76 µM) against Enterococcus faecalis [8]; 0.0313 µg/mL (≈ 0.0551 µM) against Streptococcus pneumoniae [9]; 2 µg/mL (≈ 3.52 µM) in the data set on Klebsiella pneumoniae [10]; 0.0313 µg/mL (≈ 0.0551 µM) in the data set with Enterococcus faecalis [13]; 4 µg/mL (≈ 7.05 µM) in the data set with Klebsiella pneumoniae [14]. In the data set with Streptococcus pneumoniae [16], inhibition of growth (MIC) required 0.0156 µg/mL (≈ 0.0275 µM). Besides, in data set [2], the Cmax worked out at 278 ng/mL. The compound also displayed a F in the data set on Rattus norvegicus of 1.2%. In the data set on Staphylococcus aureus [4], the ED50 came to 0.35 mg/kg. Moreover, in [11], the Vd came to 11.9 L/kg. In [12], this compound registered a clearance of 17.7 mL/min/kg. Also, the total exposure AUC(0-inf) in data set [15] came to 975 ng·h/mL. In addition, the half-life in data set [17] is 469 min.

As to `CN(C)[C@@H]1C(O)=C(C(N)=O)C(=O)[C@@]2(O)C(O)=C3C(=O)c4c(c(F)c5ccc(CN6CC(F)C6)cc5c4O)C[C@H]3C[C@@H]12`, the MIC against Staphylococcus aureus [1] is 1 µg/mL (≈ 1.76 µM); against Pseudomonas aeruginosa, more than 32 µg/mL; with Staphylococcus aureus [3] it was 0.25 µg/mL (≈ 0.439 µM); with Acinetobacter baumannii it was 1 µg/mL (≈ 1.76 µM); against Staphylococcus aureus [5], 0.5 µg/mL (≈ 0.878 µM); with Staphylococcus aureus [6], 1 µg/mL (≈ 1.76 µM). The MIC against Escherichia coli [7] is 8 µg/mL (≈ 14 µM); with Enterococcus faecalis [8], 1 µg/mL (≈ 1.76 µM); in the data set on Escherichia coli [18], 4 µg/mL (≈ 7.02 µM); in the data set with Enterobacter cloacae it was 8 µg/mL (≈ 14 µM); against Klebsiella pneumoniae [10], 4 µg/mL (≈ 7.02 µM); in the data set on Enterococcus faecalis [13], 0.25 µg/mL (≈ 0.439 µM). Also, the MIC in the data set on Klebsiella pneumoniae [14] was 8 µg/mL (≈ 14 µM); in the data set with Streptococcus pneumoniae [16], 0.25 µg/mL (≈ 0.439 µM). In data set [2], this compound registered a Cmax of 358 ng/mL. This compound returned a F in the data set on Rattus norvegicus of 16.7%. For the same compound, the Vd in data set [11] is 3.06 L/kg. The clearance in [12] amounted to 16.1 mL/min/kg. Besides, the AUC(0-inf) in data set [15] turned out to be 1040 ng·h/mL. Further, in data set [17], the half-life is 133 min.

`COc1c2c(c(O)c3cc(CNC4CC4)ccc13)C(=O)C1=C(O)[C@]3(O)C(=O)C(C(N)=O)=C(O)[C@@H](N(C)C)[C@@H]3C[C@@H]1C2`: the minimum inhibitory concentration (MIC) with Staphylococcus aureus [1] was found to be 2 µg/mL (≈ 3.55 µM); in the data set with Pseudomonas aeruginosa, 16 µg/mL (≈ 28.4 µM); with Staphylococcus aureus [3], 0.0313 µg/mL (≈ 0.0555 µM); in the data set on Acinetobacter baumannii, 0.25 µg/mL (≈ 0.444 µM); in the data set with Staphylococcus aureus [5] it was 0.0625 µg/mL (≈ 0.111 µM); in the data set on Staphylococcus aureus [6], 0.25 µg/mL (≈ 0.444 µM). The MIC in the data set on Escherichia coli [7] was 8 µg/mL (≈ 14.2 µM); with Enterococcus faecalis [8], 2 µg/mL (≈ 3.55 µM); against Escherichia coli [18], 0.5 µg/mL (≈ 0.887 µM); against Enterobacter cloacae, 4 µg/mL (≈ 7.1 µM); against Streptococcus pneumoniae [9], 0.125 µg/mL (≈ 0.222 µM); with Klebsiella pneumoniae [10] it was 2 µg/mL (≈ 3.55 µM). Also, the MIC is 0.0625 µg/mL (≈ 0.111 µM) in the data set on Enterococcus faecalis [13], 8 µg/mL (≈ 14.2 µM) in the data set with Klebsiella pneumoniae [14] and 0.0156 µg/mL (≈ 0.0277 µM) in the data set on Streptococcus pneumoniae [16]. The compound further yielded a Cmax in data set [2] of 124 ng/mL. Also, in the data set with Rattus norvegicus, the F was 12.5%. The ED50 with Staphylococcus aureus [4] was 0.6 mg/kg. The Vd in data set [11] worked out at 8.4 L/kg. The compound also displayed a clearance in data set [12] of 45.4 mL/min/kg. This compound also came in with an AUC(0-inf) in data set [15] of 385 ng·h/mL. Also, the half-life in data set [17] was 130 min.

Consider `COc1c2c(c(O)c3cc(CNCC(C)C)ccc13)C(=O)C1=C(O)[C@]3(O)C(=O)C(C(N)=O)=C(O)[C@@H](N(C)C)[C@@H]3C[C@@H]1C2`, for which the MIC against Staphylococcus aureus [1] was 2 µg/mL (≈ 3.45 µM); in the data set with Pseudomonas aeruginosa, 16 µg/mL (≈ 27.6 µM); with Staphylococcus aureus [3], 0.016 µg/mL (≈ 0.0276 µM); against Acinetobacter baumannii, 0.25 µg/mL (≈ 0.431 µM); with Staphylococcus aureus [6] it was 0.5 µg/mL (≈ 0.863 µM); against Escherichia coli [7], 4 µg/mL (≈ 6.9 µM). Besides, the minimal inhibitory concentration (MIC) was 2 µg/mL (≈ 3.45 µM) against Enterococcus faecalis [8]; 1 µg/mL (≈ 1.73 µM) in the data set on Escherichia coli [18]; 2 µg/mL (≈ 3.45 µM) with Enterobacter cloacae; 0.125 µg/mL (≈ 0.216 µM) against Streptococcus pneumoniae [9]; 1 µg/mL (≈ 1.73 µM) against Klebsiella pneumoniae [10]; 0.0625 µg/mL (≈ 0.108 µM) against Enterococcus faecalis [13]. For the same compound, the minimum inhibitory concentration (MIC) with Klebsiella pneumoniae [14] came to 8 µg/mL (≈ 13.8 µM); against Streptococcus pneumoniae [16] it was 0.0156 µg/mL (≈ 0.0269 µM). Moreover, in data set [2], the Cmax worked out at 414 ng/mL. This compound also registered a F in the data set with Rattus norvegicus of 2.7%. Further, the ED50 in the data set on Staphylococcus aureus [4] was less than 0.3 mg/kg. Moreover, the Vd in [11] was determined as 9.6 L/kg. Moreover, the clearance in data set [12] amounted to 20.5 mL/min/kg. In data set [15], this compound returned a total exposure AUC(0-inf) of 815 ng·h/mL. In addition, the half-life in data set [17] was 324 min.
